The list is not random: actives were taken first. Their share in the collection is about 2.1%.
EBV LMP1 NFkB – inhibitors of Epstein-Barr LMP1-induced NF-kappaB reporter; LMP1-induced NF-kappaB luciferase reporter cells, luminescence; inhibition, % at 12.5 µM; 0.69% of 350,000 active; AID 504558; in the data active means inhibition above about 41%; inconclusive means no clear call, values can overlap the other calls
aSyn UTR inh – MLPCN primary screen, SNCA 5' untranslated region. AID 1813. inhibition, % (tested at 7.5 µM). 0.82% of 300,000 active. alpha-synuclein 5'UTR reporter, inhibitor activity; in the data active means inhibition above about 60%; inconclusive means no clear call, values can overlap the other calls;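 further: H4 neuroglioblastoma cells stably carrying SNCA 5'UTR luciferase fusion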
EWS-Fli inh – inhibitors of EWS/Fli oncoprotein transcriptional activity; A673 NR0B1-luciferase reporter, viability-normalised; inhibition, % at 12.6 µM; 0.67% of 350,000 active; AID 651661;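 active means mean inhibition of at least 50% after viability correction, with every replicate also passing that limit; inconclusive means mean reaches 50% but only one of two replicates passes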;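 further: firefly luciferase signal divided by Alamar Blue viability fluorescence both relative to DMSO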
Shn3 3UTR inh – inhibitors of Schnurri-3 3'UTR reporter in osteoblasts | Clone20 osteoblast Shn3 3'UTR firefly luciferase, 24 h | inhibition, % at 12.5 µM | 0.52% of 360,000 active | AID 588674;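 active means mean inhibition of at least 75% with every replicate also reaching 75%; inconclusive means mean inhibition at least 75% but some replicate below; inactive means mean inhibition below 75%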
PAX8 reporter – PAX8 transcriptional activity inhibition. 1.2% of 360,000 active. inhibition, % at 12.6 µM. AID 652154. RMG-I TPO-luciferase reporter, SteadyGlo, 24 h;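 active means mean replicate inhibition at least 60% with every replicate also reaching 60%; inconclusive means only one of the two criteria is met; inactive means mean below 60% and not all replicates reaching 60%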;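 further: luciferase light reporting Pax8 driven TPO promoter activity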
FN deposit inh – fibronectin deposition inhibition. 0.086% of 350,000 active. inhibition, % at 12.6 µM. AH1F fibroblasts, Alexa488-fibronectin deposition fluorescence, overnight;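 active means mean inhibition across replicates of 30% or more, regardless of how many single replicates reach that level; inconclusive means mean under 30% yet at least half of replicates reach 30%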
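Material: AH1F fibroblast monolayer depositing Alexa488-labelled fibronectin into matrix | Input: 10000 AH1F cells/well | Medium: DMEM plus 2% serum, read in PBS | Reagent: Alexa488-fibronectin, 24 nM final in well | Compound dosing: One dose per compound, pinned | Schedule: 1 h adhesion, overnight exposure | Measured by: Fluorescence at 485 nm excitation, 525 nm emission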
Numbers stand for hits; . = inactive; ? = inconclusive; / = not tested or not shown.

SMILES	EBV LMP1 NFkB	aSyn UTR inh	EWS-Fli inh	Shn3 3UTR inh	PAX8 reporter	FN deposit inh
CCCCCCC(=O)N(O)C1CC(=O)N(c2ccc(F)cc2)C1=O (stereo unspecified)	.	.	.	.	.	.
O=C(C[C@@H]1CC[C@H](NS(=O)(=O)c2ccc(F)cc2)[C@H](CO)O1)NC1CCC1	/	/	.	/	.	.
C[C@@H]1CCCCO[C@@H](CN(C)Cc2ccc(Cl)c(Cl)c2)[C@H](C)CN([C@H](C)CO)C(=O)c2cc(NS(=O)(=O)c3cccs3)ccc2O1	/	/	.	/	?	.
COc1ccc(C(NC(=O)C(C)C)c2ccc3cccnc3c2O)cc1 (stereo unspecified)	.	79	.	95	?	.
O=C(Nc1cccc(-c2ccc(N3CCCCC3)nn2)c1)C(F)(F)F	55	96	/	.	95	.
O=C(CSc1nc2ccccc2c(=O)n1-c1ccc(F)cc1F)Nc1ccc2c(c1)CCC2	.	.	.	.	.	/
O=c1cc(CSc2ccc(Cl)cc2)nc(-c2ccccc2)[nH]1	.	.	.	.	.	.
COc1ccc2c(c1)C(NC(=O)C(F)(F)F)CC2=O (stereo unspecified)	.	.	/	.	.	.
COc1ccc2c(c1)C(c1ccc(C)o1)=NNC(c1ccccc1)=N2	42.7	.	.	.	.	.
CC(C)C#Cc1ccc([C@@H]2[C@@H](CO)N3C(=O)CN(C(=O)NC4CCCCC4)C[C@H]23)cc1	/	/	.	/	/	.
O=C(Nc1ccncc1)c1cncc(Br)c1	.	.	/	.	/	/
N#CC(C#N)=C1C=CC=CN1/C(=C\c1ccccc1)C(=O)c1cccs1	.	.	.	.	.	.
COc1ccc(S(=O)(=O)N(C)C[C@@H]2Oc3ccc(NS(=O)(=O)c4ccccc4)cc3C(=O)N([C@H](C)CO)C[C@@H]2C)cc1	/	/	.	/	.	/
COc1cc(/C=C2\COC/C(=C\c3cc(OC)c(OC)c(OC)c3)C2=O)cc(OC)c1OC	91	103	74	96	106	.
CCCC(=O)Nc1ccc(Cl)c(NC(=S)NC(=O)c2cc3ccccc3o2)c1	.	.	.	.	73	.
Cc1cc(C(=O)Nc2cccc3c2O[C@H](CN(C)Cc2ccc(Oc4ccccc4)cc2)[C@@H](C)CN([C@@H](C)CO)C3=O)n(C)n1	/	/	.	/	67.6	/
O=C(NCC1CC1)[C@H]1[C@H](CO)[C@H]2Cn3c(ccc(C4=CCCCC4)c3=O)[C@@H]1N2	/	/	.	/	/	/
CC(=O)c1ccc(NC(=O)COC(=O)c2c3c(nc4ccccc24)/C(=C\c2cccs2)CCC3)cc1	.	.	.	.	/	.
CC(C)c1ccc2[nH]c(O)c(N=NC(=O)c3cccc(S(=O)(=O)Nc4ccc(Cl)cc4)c3)c2c1	.	79	.	.	.	.
C[C@H](CO)N1C[C@H](C)[C@H](CN(C)Cc2ccc(-c3ccccc3)cc2)Oc2c(NC(=O)c3ccc(-c4nccs4)cc3)cccc2C1=O	/	/	.	/	.	/
CCN1[C@@H]2Cn3c(ccc(/C=C/c4ccccc4)c3=O)[C@H]1[C@@H](C(=O)N1CCCCC1)[C@@H]2CO	/	/	.	/	/	/
CO[C@@H]1CC[C@H]2CCN(C)C(=O)[C@H](C)N(C)C(=O)c3cc(C#N)ccc3OC[C@H]1O2	/	/	.	/	.	.
COc1ccc(Cl)cc1C(=O)NNC(=O)c1cccc(S(=O)(=O)N(C)C)c1	.	.	/	.	.	30.7
CC1CCCC(C)N1CCCNC(=O)c1cc2c(s1)-c1ccccc1OC2 (stereo unspecified)	.	70	.	.	.	.
N/C(=N\OC(=O)c1ccc(Cl)cc1)c1ccccn1	.	62.5	/	.	/	.
SMILES	EBV LMP1 NFkB	aSyn UTR inh	EWS-Fli inh	Shn3 3UTR inh	PAX8 reporter	FN deposit inh
CC(NCc1cccc(OCc2ccccc2)c1)C(O)c1ccccc1 (stereo unspecified)	.	.	.	.	.	.
CC(C)NC(=O)N(C)C[C@H]1Oc2c(NC(=O)Nc3ccc4c(c3)OCO4)cccc2C(=O)N([C@H](C)CO)C[C@@H]1C	82.9	/	.	.	.	.
O=C(C[C@H]1CC[C@@H](NC(=O)C2CCOCC2)[C@@H](CO)O1)NCC1CC1	/	/	/	/	.	/
c1ccc(CNc2c3ccccc3nc3ccccc23)cc1	.	.	.	.	.	.
COc1ccc(-c2ccccc2[C@@H]2[C@@H](C#N)N(C(=O)C3CC3)[C@H]2CO)cc1	/	/	.	/	.	.
COc1cc(-c2noc(C)c2C#Cc2ccsc2)cc(OC)c1OC	.	68.8	58.8	.	.	.
CC(=O)NC(c1ccco1)c1ccc2cccnc2c1O (stereo unspecified)	.	77	/	.	/	/
Cc1ccc2c(c1)-n1c(nc3ccccc3c1=O)C(Cc1ccc(O)cc1)NC2=O (stereo unspecified)	/	/	.	/	.	.
CO[C@@H]1CN(C)C(=O)c2cc(NC(=O)CC(F)(F)F)ccc2OC[C@H](C)NC[C@@H]1C	/	/	.	/	/	.
